This note sets out measurements from ChEMBL document CHEMBL1151684, “Synthesis and antitumoral activity of novel 3-(2-substituted-1,3,4-oxadiazol-5-yl) and 3-(5-substituted-1,2,4-triazol-3-yl) beta-carboline derivatives” (2008).

Holding throughout (format): functional
The subject of one test is HT-29. Description: Growth inhibition of human HT-29 cells after 48 hrs by sulforhodamine B assay. As to conditions: HT-29, 48 h. Put shortly:
(§1)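 Sulforhodamine B colorimetric assay following the NCI standard protocol, with doxorubicin as positive control. Each compound was tested at four concentrations in 10-fold dilutions (0.25 to 250). GI50, the concentration giving 50% growth reduction versus untreated control cells, was derived from dose–response curves.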

The next test deals with K562. Description: Growth inhibition of human K-562 cells after 48 hrs by sulforhodamine B assay. The conditions noted are these: K562, 48 h. Put shortly:
as §1

A further test has as its system 786-0. Kind of test: Growth inhibition of human 786-0 cells after 48 hrs by sulforhodamine B assay. The conditions noted are these: 786-0, 48 h. The gist of the method: as §1
Another test deals with OVCAR. Description: Growth inhibition of human OVCAR cells after 48 hrs by sulforhodamine B assay. The gist of the method: as §1
For the next test, the system named is MCF7. Description: Growth inhibition of human MCF7 cells after 48 hrs by sulforhodamine B assay. The conditions noted are these: MCF7, 48 h. Put shortly:
as §1

A short description of test [1]: Growth inhibition of human PCO3 cells after 48 hrs by sulforhodamine B assay. As to conditions: PCO3, 48 h. The gist of the method: as §1
A further test has as its system UACC-62. Description: Growth inhibition of human UACC-62 cells after 48 hrs by sulforhodamine B assay. As to conditions: UACC-62, 48 h. Put shortly:
as §1

A short description of test [2]: Growth inhibition of human NCI-460 cells after 48 hrs by sulforhodamine B assay. The conditions noted are these: NCI-460, 48 h. The gist of the method: as §1

Structures are written as SMILES.

Regarding `S=c1[nH]nc(-c2cc3c([nH]c4ccccc43)c(-c3ccccc3)n2)o1`, the GI50 in the test on HT-29 worked out at 25.5 µM; in the test with K562, 15.3 µM; with 786-0 it was 27.9 µM; with OVCAR, 31.8 µM; in the test with MCF7 it was 25.5 µM; in test [1], 25.5 µM. For the same compound, the GI50 in the test with UACC-62 was more than 100 µM; in test [2], 20.6 µM. For the same compound, the TGI was more than 100 µM in the test on HT-29; 54.4 µM in the test with K562; more than 100 µM with 786-0; more than 100 µM in the test with OVCAR; more than 100 µM in the test with MCF7; more than 100 µM in test [1]. In addition, the TGI (in the test with UACC-62; in test [2]) was more than 100 µM throughout. This compound also gave an LC50 (concentration causing 50% net cell kill) in the test with K562 of more than 100 µM.
Take `CSc1nnc(-c2cc3c([nH]c4ccccc43)c(-c3ccccc3Cl)n2)n1N`: the GI50 in the test on HT-29 came to 20.4 µM; in the test with K562 it was 1.92 µM; in the test with 786-0, 16.8 µM; in the test on OVCAR, 11.2 µM; with MCF7, 20.1 µM; in test [1], 22.2 µM. Besides, the figures for the GI50 (in the test with UACC-62; in test [2]) were 18.6 µM and 13.9 µM, respectively. Further, the TGI in the test with HT-29 was more than 100 µM; in the test on K562 it was more than 100 µM; in the test with 786-0, 93.5 µM; in the test with OVCAR it was 38.4 µM; in the test on MCF7 it was more than 100 µM; in test [1], more than 100 µM. In addition, the results for the concentration for total growth inhibition (TGI) (in the test on UACC-62; in test [2]) were 59 µM and 41.8 µM, respectively. In addition, in the test with 786-0 (read-out: LC50 (the source's name)), the CC50 is more than 100 µM. In addition, the LC50 (concentration killing 50% of the cells, NCI protocol) in the test on OVCAR was more than 100 µM. The LC50 (concentration killing 50% of cells, NCI protocol) with UACC-62 is more than 100 µM. Moreover, the LC50 (concentration for 50% net cell kill) in test [2] was more than 100 µM.
With `CSc1nnc(-c2cc3c([nH]c4ccccc43)c(-c3ccccc3Cl)n2)o1`, the GI50 was 8.02 µM in the test on HT-29; 0.17 µM in the test with K562; 48.6 µM with 786-0; 0.01 µM in the test on OVCAR; 16.8 µM in the test on MCF7; 1.03 µM in test [1]. Further, the GI50 stood at 15.2 µM with UACC-62 and 1.64 µM in test [2]. The same compound displayed an LC50 (concentration killing 50% of the cells present at the start) with HT-29 of more than 100 µM. The concentration for total growth inhibition (TGI) in the test on HT-29 is 99.6 µM; in the test on K562, 68.4 µM; in the test on 786-0 it was more than 100 µM; in the test with OVCAR, 0.1 µM; in the test on MCF7 it was 51.9 µM; in test [1], 3.8 µM. In addition, the TGI in the test on UACC-62 is more than 100 µM; in test [2] it was 4.2 µM. This compound also had an LC50 (concentration causing 50% net cell kill) in the test on K562 of more than 100 µM. Moreover, in the test on OVCAR, the LC50 (concentration killing 50% of the cells, NCI protocol) is 10.1 µM. For the same compound, the LC50 (concentration killing 50% of cells) in the test on MCF7 was more than 100 µM; in test [1] it was 73.5 µM. In test [2], this compound returned an LC50 (concentration for 50% net cell kill) of more than 100 µM.
`CSc1nnc(-c2cc3c([nH]c4ccccc43)c(-c3ccc(N(C)C)cc3)n2)o1`: the GI50 was 87.4 µM in the test with HT-29; more than 100 µM in the test on K562; more than 100 µM in the test with 786-0; more than 100 µM in the test on OVCAR; more than 100 µM in the test on MCF7; 92.6 µM in test [1]. Further, the GI50 (with UACC-62; in test [2]) was more than 100 µM in each case.
As for `O=[N+]([O-])c1ccc(-c2nc(-c3n[nH]c(=S)o3)cc3c2[nH]c2ccccc23)cc1`, the GI50 with HT-29 is 31.3 µM; with K562, 46.7 µM; with 786-0, 73.1 µM; with OVCAR, more than 100 µM; with MCF7, 27.6 µM; in test [1], 26 µM. The figures for the GI50 (in the test with UACC-62; in test [2]) were 38 µM and more than 100 µM, respectively. Also, the TGI was more than 100 µM in the test with HT-29; more than 100 µM in the test on K562; more than 100 µM with 786-0; more than 100 µM with OVCAR; more than 100 µM in the test on MCF7; 99.2 µM in test [1]. Moreover, the TGI (in the test on UACC-62; in test [2]) was more than 100 µM throughout. Moreover, the LC50 (concentration killing 50% of cells) in test [1] was more than 100 µM.
